Apaf-1 act: activators of human Apaf-1 apoptosome, primary screen, biochemical, DEVD-Rh110 fluorescence, uHTS. Apoptotic protease-activating factor 1 (Homo sapiens), O14727. Apaf-1 apoptosome caspase-3 activation; stronger effect = lower value. activity change, negative = activation, % at 20 µM. 330,000 compounds, 0.31% hits;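 active = activity change at or below -40% at 20 µM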
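system = biochemical Apaf-1 apoptosome reconstitution | buffer or medium = 20 mM HEPES pH 7.5 with CHAPS, BSA | also added = dATP and cytochrome c as apoptosome triggers, (Z-DEVD)2-Rh110 substrate | incubation = 30 min compound preincubation and 50 min reaction, both room temperature | measured by = fluorescence, 540 nm emission, 480 nm excitation | read-out basis = Caspase-3 cleavage activity downstream of Apaf-1 activation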
* hit, by the source's call. The list is a sample of the results.

SMILES	Apaf-1 act
Cc1cccc(-n2c(N)c(C(=O)NCCN3CCOCC3)c3nc4ccccc4nc32)c1	50.6
O=C(O)c1ccc(NC2=C/C(=N/S(=O)(=O)c3ccccc3)c3ccccc3C2=O)cc1	96.0
COc1cc(Cn2c(N)c(C#N)c3nc4ccccc4nc32)cc(OC)c1	57.9
Oc1c(Br)cc(Br)cc1C=Nc1cccc2ncccc12	96.6
O=C1C(NS(=O)(=O)c2ccc(Cl)cc2)=C(N2CCCCC2)C(=O)c2ccccc21	71.8
CC1CCN(C2=C(NS(=O)(=O)c3ccc(Br)cc3)C(=O)c3ccccc3C2=O)CC1	53.9
CCCCCCCCCCCCCCCC(O)C(N)CO (centres undefined)	80.2
Cc1ccc(S(=O)(=O)NC(=O)Nc2ccc(N(C)C)cc2)cc1	57.0
Cc1sc2ncnc(N3CCC(C(=O)N(C)CC(=O)Nc4ccccc4Cl)CC3)c2c1C	59.9
C=C(C)C(=O)Nc1cccc(C2=NOC3(C2)C[C@H](C(N)=O)N(C(=O)CC)C3)c1 (some centres undefined)	-270.6*
COc1cc(C(=O)NC(C)c2ccc(-n3ccnc3)cc2)cc(OC)c1C (centres undefined)	41.0
CN(C)c1ccc(NC(=O)Oc2ccccc2)cc1	48.3
CC(=O)Nc1ccc(S(=O)(=O)NC2(C(F)(F)F)NC(=O)N(c3ccc(Cl)cc3)C2=O)cc1 (centres undefined)	-58.0*
COc1ccc(C(=O)N(CCc2ccccc2)Cc2ccccc2)cc1S(=O)(=O)N1CCOCC1	45.0
CCOC(=O)c1c(NC(=O)N/N=C/c2ccc(O)c(OC)c2)sc(C(C)=O)c1C	-63.1*
O=C1NC(Cc2ccc(O)cc2)c2nc3ccc(Cl)cc3c(=O)n2-c2ccc(Cl)cc21 (centres undefined)	-42.1*
CCOc1cc(/C=C(\C#N)C(=O)Nc2cccc(C(=O)O)c2)ccc1OCc1ccc(Br)cc1	-118.8*
CN(Cc1ccccn1)C(=O)c1ccc2nc(Cc3cccc(Cl)c3)oc2c1	-115.6*
CCOC(=O)C(C(=O)OCC)c1cc(Br)c2noc3c2c1C(=O)c1ccccc1-3	88.8
Cc1ccc(/C=N/NC(=O)C(C)NC(=O)c2ccccc2)cc1 (centres undefined)	41.2
O=C(Nc1nc2c(Cl)cccc2s1)c1ccc([N+](=O)[O-])o1	-119.8*
COc1ccc(N=CC2=C(Nc3ccc(OC)cc3)c3c(C)nn(-c4ccccn4)c3CC2)cc1	92.6
O=C1C(N2CCOCC2)=C(n2nnc3ccccc32)C(=O)c2ccccc21	93.6
O=C1c2ccccc2-c2nnc(-c3ccccc3)cc21	71.3
COc1cc(NCc2ccccc2)c2ncn(Cc3ccccc3)c2c1	49.5
SMILES	Apaf-1 act
CC(Sc1ccc2ccccc2n1)C(=O)O (centres undefined)	5.8
CN(C=[N+](C)C)c1cccc2c1C(=O)c1ccccc1C2=O	43.0
CCN(C(=S)Nc1cccnc1)c1cccc2ccccc12	84.7
Cc1ccc(NC(=O)c2ccc(CN3CCc4ccccc4C3)cc2)cc1	48.1
C=C(C)C(=O)Nc1cccc(C2=NOC3(C2)C[C@@H](C(N)=O)N(C(=O)C2(C)CC2)C3)c1 (some centres undefined)	-295.2*
Oc1cccc2c(NC(=S)Nc3ccc(SC(F)F)cc3)cccc12	53.2
CN1C(=O)CC(Nc2cccc3cccc(N)c23)C1=O (centres undefined)	53.9
CC12CCC(=O)N1C(C(=O)Nc1ccccc1N1CCCCC1)CS2 (centres undefined)	48.1
COc1ccc(/C=C2/C(=O)N(c3ccccc3)N=C2C)cc1	96.2
CC(=O)Nc1cccc(C(=O)NC(C)c2ccc(-n3ccnc3)cc2)c1 (centres undefined)	40.7
C[C@H](CCC(=O)O)[C@H]1CC[C@H]2[C@@H]3[C@H](O)C[C@@H]4C[C@H](O)CC[C@]4(C)[C@H]3C[C@H](O)[C@]12C	-2.6
CS(=O)(=O)N(CC(=O)Nc1ccccc1C(=O)N1CCCC1)c1cccc([N+](=O)[O-])c1	-71.3*
N#Cc1c(N)sc(=S)c2c1CCN(Cc1ccccc1)C2	95.5
NC(N)=NC(N)=Nc1cccc2ccccc12	82.5
O=[N+]([O-])c1c(NCCCO)cc(Sc2nc3ccccc3s2)c2nonc12	97.8
CCN(CC)c1ccc(/C=C/c2nc3ccccc3s2)cc1	-304.8*
COc1cccc2c1C(=O)c1c(O)c3c(c(O)c1C2=O)C[C@@](O)(C(=O)CO)C[C@@H]3O[C@H]1C[C@H](N)[C@@H](O)[C@H](C)O1	55.8
O=C(NCc1ccccc1)C1(CC2CC(c3ccccc3)=NO2)CCNCC1 (centres undefined)	46.6
COc1ccc(C(CCN2CCCC(C)C2)c2c(OC)cc(OC)c3c(-c4ccccc4)cc(=O)oc23)cc1 (centres undefined)	54.4
O=c1[nH]nc(-c2ccc(OCc3ccc(Cl)cc3Cl)cc2)o1	-53.6*
CC1CCN(C2=C(NS(=O)(=O)c3ccccc3)C(=O)c3ccccc3C2=O)CC1	60.0
Clc1ccc(SCCOCCN2CCOCC2)cc1	-53.5*
Cc1cc2cc(CNC(=O)Nc3ccc(Cl)c(Cl)c3)ccc2n1C	62.3
CC[n+]1c(/C=C/N(C)c2ccccc2)n(-c2ccccc2)c2ccc(-c3nc4ccccc4s3)cc21	81.7
C=C(C)C(=O)Nc1cccc(C2=NOC3(C2)C[C@H](C(N)=O)N(C(=O)CC#N)C3)c1 (some centres undefined)	-166.0*
SMILES	Apaf-1 act
N#Cc1ccsc1NC(=O)c1ccc(Cl)c([N+](=O)[O-])c1	47.9
COc1ccccc1N1CCN(C(=O)c2ccc3c(Cl)c4c(nc3c2)CCCC4)CC1	41.2
C[C@@H]1CN([C@@H](C)CO)C(=O)c2cc(NC(=O)Nc3ccc(F)cc3)ccc2O[C@@H]1CN(C)Cc1ccc(Oc2ccccc2)cc1	41.8
COC(=O)C1=C(C)N(Cc2ccccc2)C(=NCc2ccc3c(c2)OCO3)N[C@H]1c1ccccc1	44.5
COC(=O)C1=C(C)N(Cc2ccccc2)C(=NCc2cccc(Cl)c2)N[C@H]1c1ccccc1	56.0
COc1ccccc1N1CCN(C(=O)C(C)CS(=O)(=O)c2ccc3c(c2)NC(=O)CS3)CC1 (centres undefined)	-427.8*
O=C(NNc1cc(N2CCOCC2)nc(N2CCOCC2)n1)c1ccc(Cl)cc1Cl	47.4
CCN1/C(=C/c2ccc3ccccc3[n+]2CC)C=Cc2ccccc21	40.7
O=C(CN1CCc2cc3c(cc2C1)OCCCO3)Nc1cccc([N+](=O)[O-])c1	43.3
O=C(COc1ccc2ccc(=O)oc2c1)Nc1ccc(N2CCCCC2)cc1	46.6
Cc1cnc(NC(=O)CSc2ncc(-c3ccccc3)n2Cc2ccco2)s1	41.9
Cc1cccc(C(=O)NC2C(=O)NNC2c2ccc(Cl)cc2)c1 (centres undefined)	54.0

Assay outcomes as filed in PubChem BioAssay.
